Shown are actives, neighbours in structure and some others; about 1.4% of the full set was active somewhere.
CRFBP-R2 agonist = agonists of human CRF-binding protein/CRF-R2 receptor complex; AID 588473; HEK293 CRF-R2/CRF-BP, calcium dye fluorescence (FLIPR); percent of saturating CRF peptide response; 0.46% of 350,000 active; activation, % at 13.2 µM;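 active means activation of at least 50%, plus an integration ratio under a set limit after plate pattern correction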;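 further: plate controls were neutral control wells without compound for no effect and CRF at EC100 for full effect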
cardiac RTF act = cardiac RTF calcium sensitization; P19429+P45379; IANBD-labeled TnC RTF fluorescence at EC20 calcium; 0% EC20 calcium, 100% full calcium; activation, % at 7.2 µM; 0.24% of 340,000 active; AID 493008;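 active means activation above the mean over all tested compounds plus 3 SD, cut at about 30% in these data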;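 further: rise in fluorescence read as greater calcium sensitivity of cardiac thin filaments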
CRFBP-R2 block = antagonists of CRF-binding protein/CRF-R2 receptor complex. HEK293 CRF-R2/CRF-BP, CRF-induced calcium fluorescence. inhibition, % at 11.8 µM. 0.59% of 350,000 active. AID 588475;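 active means inhibition of the ligand-induced calcium signal above about 50% at the single tested concentration, limit read from the data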
RTF Ca sens inh = cardiac RTF calcium desensitization | inhibition, % at 7.15 µM | AID 493244 | IANBD-labeled cardiac RTF, Ca2+ fluorescence | 0.12% of 340,000 active | P19429+P45379;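 active means inhibition above the mean inhibition of all tested compounds plus 3 SD, cut at about 17% in these data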;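 further: assay run at fixed EC70 calcium of 1.6 mM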
Tn7 DDE FP = inhibitors of Tn7 peptide binding to human fibrin DD(E) | AID 720508 | P02675 | inhibition, % at 8.3 µM | FP displacement of FITC-Tn7 peptide from fibrin DD(E); 0% = median of compound wells per plate | 0.13% of 370,000 active;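 active means inhibition above the mean of compounds falling within the control limits plus 3 SD of them, cut at about 14% in these data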;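 further: 0% = plate median of compound wells and 100% = 10 µM Aha-Tn7 peptide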
Target sequence (P02675 whole entry, looked up): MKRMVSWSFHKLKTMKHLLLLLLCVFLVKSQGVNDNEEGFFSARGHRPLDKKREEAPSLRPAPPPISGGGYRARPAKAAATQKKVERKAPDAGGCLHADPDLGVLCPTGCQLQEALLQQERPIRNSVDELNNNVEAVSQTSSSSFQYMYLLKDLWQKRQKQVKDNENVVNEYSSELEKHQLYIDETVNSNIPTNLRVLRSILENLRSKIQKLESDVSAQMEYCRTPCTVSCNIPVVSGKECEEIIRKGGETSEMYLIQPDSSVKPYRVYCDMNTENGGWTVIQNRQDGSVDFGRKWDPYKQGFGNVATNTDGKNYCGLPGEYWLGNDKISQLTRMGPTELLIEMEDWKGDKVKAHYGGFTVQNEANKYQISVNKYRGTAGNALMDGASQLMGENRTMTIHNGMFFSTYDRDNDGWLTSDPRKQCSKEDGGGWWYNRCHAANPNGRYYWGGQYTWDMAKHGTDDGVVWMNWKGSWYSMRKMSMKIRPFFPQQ
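Assay system: human fibrin DD(E) protein / Input: 2 µM fibrin DD(E) / Benchmarks: high control of 10 µM Aha-Tn7 peptide / Measured by: fluorescence polarization of the labelled Tn7 tracer / Medium: Tris buffer with calcium and detergent, pH 7.8 / Timing: 10 min compound pre-incubation, 3 h probe incubation at room temperature / Repeats: one replicate per compound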
Tn6 DDE FP = disrupts Tn6 cyclic peptide binding to fibrin D-Dimer-E complex; inhibition, % at 8.3 µM; Fibrin DD(E) TRITC-Tn6 fluorescence polarization displacement; 0.21% of 370,000 active; AID 720509; P02675;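 active means inhibition above a per-campaign cutoff: mean of compounds within control limits plus 3 SD, cut at about 15% in these data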;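 further: 0% = median of all compound wells on the plate and 100% = blocking peptide control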
* = called active by the depositor; / = no result shown.

SMILES	CRFBP-R2 agonist	cardiac RTF act	CRFBP-R2 block	RTF Ca sens inh	Tn7 DDE FP	Tn6 DDE FP
Cc1c(CC(Cl)(Cl)Cl)c2c(n1O)CC(C)(C)CC2=O	55*	-4	74*	1	0	-4
O=C(Nc1cccc(S(=O)(=O)N2CCCCC2)c1)c1ccc(S(=O)(=O)C(F)F)cc1	2	0	54*	-4	6	-7
COc1ccc(N=Cc2sc(O)c3ccccc23)cc1	271*	79*	-320	-145	-4	-4
NC(=O)C1=C(c2ccccc2)c2ccccc2C1=O	67*	-1	-68	0	-17	0
C=CCC1=C/C(=C\c2c(N)n3nc(CC(=O)N4CCCC4)sc3nc2=O)C=C(OC)C1=O	71*	3	-106	-6	-4	-4
COc1ccc(OC)c2sc(N(CCN(C)C)C(=O)c3ccc4ccccc4c3)nc12	-1	-2	0	-1	2	-1
CSc1cccc(NC(=O)C(C)C)c1	-3	3	51*	3	-3	5
COC(=O)[C@H]1C[C@@]2(N3CCCC3)c3ccccc3N[C@H]2N1S(C)(=O)=O	/	/	/	/	-2	8
O=C1S/C(=C\c2ccc(N3CCOCC3)o2)C(=O)N1c1ccccc1	6	45*	-23	-18	2	6
Cc1nnc(SCC(=O)c2cc(C)n(C3CC3)c2C)s1	52*	5	-26	-10	2	10
CC(C)c1ccc(C(=O)Nc2cc(Cl)ccc2C(=O)O)cc1	/	/	/	/	-7	2
CCCN1C=CC(=CC=C(C#N)C#N)C=C1	94*	42*	-61	-48	-11	1
CC(C)NC(=O)Nc1ccc2c(c1)C(=O)N([C@H](C)CO)C[C@H](C)[C@@H](CN(C)Cc1ccc(C(F)(F)F)cc1)OCCCC[C@H](C)O2	1	/	-1	/	1	-8
Cc1ccc(CC(=O)NCc2cccnc2)cc1	/	/	/	/	-3	8
CN[C@H]1C[C@H]2c3[nH]c4cccc(-c5cccc(F)c5)c4c3CCN2C(=O)[C@H]1[C@H](C)O	/	/	/	/	-2	6
COc1ccc(/C=C2\CC3(OC(=O)c4ccco4)CCCN2C3)cc1 (stereo not given)	/	/	/	/	-3	-4
O=C(NC(Cc1ccccc1)c1nc2ccccc2[nH]1)c1ccc(Cl)c([N+](=O)[O-])c1 (stereo not given)	0	-5	76*	-9	2	-4
CC1(O)c2ccccc2C(=O)N1CCc1ccccc1F (stereo not given)	-4	1	59*	-4	8	6
CSc1c(C#N)sc(=S)n1-c1ccc(C)cc1	2	7	56*	-5	-8	-3
CC(=O)C1=C(c2cccc([N+](=O)[O-])c2)N(C(C)=O)n2c(C)nnc2S1	-1	-7	54*	1	2	-2
O=C(Cc1cccs1)NC1CCCCN(Cc2cccc(Cl)c2)C1=O (stereo not given)	/	/	/	/	-1	-6
O=C(NC1CC[C@@]23CCCN2C(=O)CCC[C@H]3C1)c1ccccc1 (stereo not given in full)	/	/	/	/	-3	3
Cc1ccc(CNC(=O)O[C@H]2CC[C@@]34CCCN3C(=O)CCC[C@H]4[C@H]2C)cc1	/	/	/	/	6	1
COC(=O)c1cc2c(c3c4cc(C)ccc4n(S(=O)(=O)c4ccc(C)cc4)c13)C(=O)N(Cc1ccc(N(C)C)cc1)C2	/	/	/	/	4	2
CC(Oc1ccc(Br)cc1)C(=O)Nc1ccc(S(=O)(=O)N(C)C2CCN(C)CC2)cc1 (stereo not given)	96*	-4	-24	4	-8	2
SMILES	CRFBP-R2 agonist	cardiac RTF act	CRFBP-R2 block	RTF Ca sens inh	Tn7 DDE FP	Tn6 DDE FP
O=c1c([N+](=O)[O-])c(NC2CCCCC2)c2ccccc2n1-c1ccccc1	-4	12	57*	-2	5	-1
CCCn1c(SCC(=O)N2CC(=O)Nc3ccccc32)nc2ccccc21	56*	-5	-92	-14	1	-5
O=C(Oc1ccccc1F)c1ccc2c(=O)n3c(nc2c1)CCC3	6	-3	99*	-7	0	-4
CNc1nnc(SCC(=O)c2cc(C)n(C3CC3)c2C)s1	0	-1	1	-5	0	-1
COc1ccc(Nc2cc3n(c(=O)n2)CCc2cc(OC)c(OC)cc2-3)cc1	1	-3	32	-3	-1	-6
Cc1ccc(/C=C2\CCC3=C2OC(N)=C(C#N)C3c2ccc(C)cc2)cc1 (stereo not given)	253*	84*	-297	-100	/	/
COc1ccc(S[C@]2(C(=O)N3CCCC3)CC(=O)N(C(=O)/C=C/c3ccccc3)[C@@H]2c2ccc(OC)cc2)cc1	/	/	/	/	-5	-2
COc1ccc(C(=O)NNC(=S)NC(=O)c2ccc(OC)cc2)cc1	51*	0	10	5	2	1
O=C(COc1ccccc1)NNC(=S)NC(=O)c1ccc(Cl)cc1Cl	69*	/	-17	/	/	/
CCc1nc2c(OCc3ccccc3C(=O)OC)cccn2c1N(C)C(=O)c1cccs1	/	/	/	/	-2	-4
COC(=O)C1=C(C)NC(C)=C(C(=O)OC)C1/C=C/c1ccccc1	-1	-7	53*	-4	4	6
CC(=O)c1ccc(N2CCN(C(=O)CCS(=O)(=O)c3ccc4c(c3)CCN4C(C)=O)CC2)cc1	0	-1	80*	-6	-2	-4
C[C@@H]1CCCCO[C@H](CN(C)C(=O)Nc2cccc3ccccc23)[C@@H](C)CN([C@H](C)CO)C(=O)c2cc(NC(=O)c3ccccc3)ccc2O1	3	/	11	/	-3	-9
CCC/C=C/c1ccc(CN2C(C(C)C)C(=O)N(Cc3cn(CCC4OCCO4)nn3)CCS2(=O)=O)cc1 (stereo not given)	2	/	2	/	-9	0
Cc1cc2cc(CNC(=O)c3cccc([N+](=O)[O-])c3)ccc2[nH]1	-1	11	40	-11	1	-2
Cc1cccc(C(O)c2ncc(-c3ccccc3F)[nH]2)c1C (stereo not given)	/	/	/	/	-2	-2
CN(Cc1ccccn1)C(=O)C1CCC(=O)N(Cc2cccc(C(F)(F)F)c2)C1 (stereo not given)	5	-1	53*	-1	-3	-3
C[C@H]1COc2cc(N3CCCC3)ccc2S(=O)(=O)N1	/	/	/	/	6	1
COC1=C/C(=C/c2c(N)n3nc(CC(=O)N4CCCCC4)sc3nc2=O)C=CC1=O	40	10	-59	-8	/	/
Cc1ccc(C(=O)Nc2nc(C(N)Cc3ccc(C(F)(F)F)cc3)cs2)cc1 (stereo not given)	/	/	/	/	6	3
Cc1ccccc1C(=O)NNC(=S)NC(=O)c1ccccc1	160*	10	16	-17	-3	5

Source: PubChem (several laboratories)
